Measured values as given in ChEMBL document CHEMBL1641375, “Antitumor agents 279. Structure-activity relationship and in vivo studies of novel 2-(furan-2-yl)naphthalen-1-ol (FNO) analogs as potent and selective anti-breast cancer agents” (2011).
Values after ≈ are worked out from the molar mass of the structure shown.

Key:
Type in all cases: functional
[1] = test system: ZR-75-1; assay: Cytotoxicity against human ZR-75-1 cells after 72 hrs by MTT assay; conditions: ZR-75-1, 72 h, read-out: ED50 (the source's name)
In short: (§1)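 Focused human tumour panel: A549 (non-small cell lung), DU145 (prostate), KB (nasopharyngeal), KB-VIN (MDR KB subline selected with vincristine), MDA-MB-231 (ER-negative basal-like breast), SK-BR-3 (ER-negative, HER2-overexpressing luminal-like breast), ZR-75-1 (ER-positive, HER2-overexpressing luminal-like breast). Run by previously published methods.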

[2] = test system: SK-BR-3; assay: Cytotoxicity against human SKBR3 cells after 72 hrs by MTT assay; conditions: SK-BR-3, 72 h, read-out: ED50 (the source's name); in short: as §1
[3] = test system: A549; assay: Cytotoxicity against human A549 cells after 72 hrs by MTT assay; conditions: A549, 72 h, read-out: ED50 (the source's name); in short: as §1
[4] = Cytotoxicity against human KBVIN cells after 72 hrs by MTT assay; conditions: read-out: ED50 (the source's name); in short: as §1
[5] = test system: DU-145; assay: Cytotoxicity against human DU145 cells after 72 hrs by MTT assay; conditions: DU-145, 72 h, read-out: ED50 (the source's name); in short: as §1
[6] = test system: KB; assay: Cytotoxicity against human KB cells after 72 hrs by MTT assay; conditions: read-out: ED50 (the source's name); in short: as §1
[7] = test system: MDA-MB-231; assay: Cytotoxicity against human MDA-MB-231 cells after 72 hrs by MTT assay; conditions: MDA-MB-231, 72 h, read-out: ED50 (the source's name); in short: as §1
[8] = test system: MDA-MB-231; assay: Selectivity ratio, ED50 for human MDA-MB-231 cells to ED50 for human SKBR3 cells
[9] = test system: SK-BR-3; assay: Selectivity ratio, ED50 for human DU145 cells to ED50 for human SKBR3 cells
[10] = test system: SK-BR-3; assay: Selectivity ratio, ED50 for human KBVIN cells to ED50 for human SKBR3 cells
[11] = test system: A549; assay: Selectivity ratio, ED50 for human A549 cells to ED50 for human SKBR3 cells
[12] = test system: SK-BR-3; assay: Selectivity ratio, ED50 for human KB cells to ED50 for human SKBR3 cells
[13] = test system: ZR-75-1; assay: Selectivity ratio, ED50 for human ZR-75-1 cells to ED50 for human SKBR3 cells

`CCc1cccc2c(OC)c(-c3occ(C)c3COCC(F)(F)F)ccc12` showed an EC50 [1] of 5.3 µg/mL (≈ 14 µM), an EC50 [2] of 5.3 µg/mL (≈ 14 µM) and an EC50 [3] of over 10 µg/mL. The EC50 [4] was 6 µg/mL (≈ 15.9 µM), the EC50 [5] was 5.7 µg/mL (≈ 15.1 µM) and the EC50 [6] was 6.6 µg/mL (≈ 17.4 µM).

Work on `CCc1cccc2c(OC)c(-c3occ(C)c3C(=O)On3nnc4ccccc43)ccc12` yielded an EC50 [1] of over 10 µg/mL, an EC50 [2] of over 10 µg/mL and an EC50 [3] of over 10 µg/mL. For the same molecule, the EC50 [4] was over 10 µg/mL, the EC50 [7] was over 10 µg/mL and the EC50 [5] was over 10 µg/mL. It also gave an EC50 [6] of over 10 µg/mL.

Molecule `CCc1cccc2c(OC)c(-c3occ(C)c3COC(C)=O)ccc12` has an EC50 [1] of 3.5 µg/mL (≈ 10.3 µM), an EC50 [2] of over 10 µg/mL and an EC50 [3] of over 10 µg/mL. For the same molecule, the EC50 [4] was over 10 µg/mL, the EC50 [5] was over 10 µg/mL and the EC50 [6] was over 10 µg/mL.

For `CCc1cccc2c(OC)c(-c3occ(C)c3CO)ccc12`, the EC50 [1] was over 10 µg/mL, the EC50 [2] was 0.73 µg/mL (≈ 2.46 µM) and the Ratio ED50 [8] was over 13.7. For the same molecule, the EC50 [3] was 9.6 µg/mL (≈ 32.4 µM), the “Ratio ED50” value [9] was 9 and the “Ratio ED50” value [10] was 9. It also gave a Ratio ED50 [11] of 13.2, an EC50 [4] of 6.6 µg/mL (≈ 22.3 µM) and an EC50 [7] of over 10 µg/mL. The EC50 [5] was 7.2 µg/mL (≈ 24.3 µM), the EC50 [6] was 7.1 µg/mL (≈ 24 µM) and the “Ratio ED50” value [12] was 9. For the same molecule, the Ratio ED50 [13] was over 13.7.

For `CCOc1c(-c2occ(C)c2COC(C)=O)ccc2c(CC)cccc12`, the EC50 [1] was 4.9 µg/mL (≈ 13.9 µM), the EC50 [2] was over 10 µg/mL and the EC50 [3] was over 10 µg/mL. It also gave an EC50 [4] of 5.8 µg/mL (≈ 16.5 µM), an EC50 [7] of over 10 µg/mL and an EC50 [5] of over 10 µg/mL. For the same molecule, the EC50 [6] was over 10 µg/mL.

With `CCc1cccc2c(OC)c(-c3occ(C)c3C(=O)NC)ccc12` the EC50 [1] was over 10 µg/mL, the EC50 [2] was over 10 µg/mL and the EC50 [3] was over 10 µg/mL. For the same molecule, the EC50 [4] was over 10 µg/mL, the EC50 [7] was over 10 µg/mL and the EC50 [5] was over 10 µg/mL. For the same molecule, the EC50 [6] was over 10 µg/mL.

For `CCc1cccc2c(OC)c(-c3occ(C)c3C(=S)OC)ccc12`, the EC50 [1] was 5.8 µg/mL (≈ 17 µM), the EC50 [2] was 6.3 µg/mL (≈ 18.5 µM) and the EC50 [3] was 6.2 µg/mL (≈ 18.2 µM). For the same molecule, the EC50 [4] was 5.1 µg/mL (≈ 15 µM), the EC50 [7] was 7.1 µg/mL (≈ 20.9 µM) and the EC50 [5] was 5.7 µg/mL (≈ 16.7 µM). It also gave an EC50 [6] of 4.3 µg/mL (≈ 12.6 µM).

Work on `CCOc1c(-c2occ(C)c2C(=O)OC)ccc2c(CC)cccc12` yielded an EC50 [1] of 1.2 µg/mL (≈ 3.55 µM), an EC50 [2] of 1.9 µg/mL (≈ 5.61 µM) and an EC50 [3] of 2.4 µg/mL (≈ 7.09 µM). For the same molecule, the EC50 [4] was 1.7 µg/mL (≈ 5.02 µM), the EC50 [7] was 1.1 µg/mL (≈ 3.25 µM) and the EC50 [5] was 1.9 µg/mL (≈ 5.61 µM). It also gave an EC50 [6] of 1.8 µg/mL (≈ 5.32 µM).

For `CCc1cccc2c(OC)c(-c3occ(C)c3C(=O)OC)ccc12`, the EC50 [1] was 1.3 µg/mL (≈ 4.01 µM), the EC50 [2] was 1.2 µg/mL (≈ 3.7 µM) and the EC50 [3] was 1.5 µg/mL (≈ 4.62 µM). The EC50 [4] was 1.3 µg/mL (≈ 4.01 µM), the EC50 [7] was 2.3 µg/mL (≈ 7.09 µM) and the EC50 [5] was 2.2 µg/mL (≈ 6.78 µM). For the same molecule, the EC50 [6] was 1.7 µg/mL (≈ 5.24 µM).

`CCOC(=O)c1c(C)coc1-c1ccc2c(CC)cccc2c1OC` showed an EC50 [1] of 3.9 µg/mL (≈ 11.5 µM), an EC50 [2] of 2.5 µg/mL (≈ 7.39 µM) and an EC50 [3] of 3.8 µg/mL (≈ 11.2 µM). For the same molecule, the EC50 [4] was 1.8 µg/mL (≈ 5.32 µM), the EC50 [7] was 4.3 µg/mL (≈ 12.7 µM) and the EC50 [5] was 2.2 µg/mL (≈ 6.5 µM). It also gave an EC50 [6] of 2.2 µg/mL (≈ 6.5 µM).
